ChEMBL document CHEMBL4138099, “Design, synthesis and biological evaluation of uncharged catechol derivatives as selective inhibitors of PTP1B” (Eur J Med Chem, 2017)
pIC50: −log10 of the molar value. Activity calls are given as the source filed them. The calls are words filed in the database; no cut-off is given here.

Tests used:
[1] = target: T1, Tyrosine-protein phosphatase non-receptor type 1 (Homo sapiens) (UniProt P18031); test: Inhibition of recombinant GST-tagged PTP1B catalytic domain (1 to 321 residues) (unknown origin) expressed in Escherichia coli BL21(DE3) at 1 mM using pNPP as substrate after 30 mins by spectrophotometric method relative to control
T1 sequence (whole entry): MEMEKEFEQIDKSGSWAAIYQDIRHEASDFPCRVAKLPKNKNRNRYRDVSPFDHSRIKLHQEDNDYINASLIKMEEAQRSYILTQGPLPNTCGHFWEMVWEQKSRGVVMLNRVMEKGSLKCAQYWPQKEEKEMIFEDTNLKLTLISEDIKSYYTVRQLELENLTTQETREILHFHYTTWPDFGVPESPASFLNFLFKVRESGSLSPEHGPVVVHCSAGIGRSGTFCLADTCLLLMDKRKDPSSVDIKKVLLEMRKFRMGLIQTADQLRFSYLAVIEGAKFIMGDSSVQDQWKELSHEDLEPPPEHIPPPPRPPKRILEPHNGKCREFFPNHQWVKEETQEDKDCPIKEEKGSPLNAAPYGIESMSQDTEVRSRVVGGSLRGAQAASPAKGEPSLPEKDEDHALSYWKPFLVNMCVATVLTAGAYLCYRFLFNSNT
Procedure, shortened: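 PTP1B (60 nM) reacted with 4 mM pNPP at 37 °C and pH 7.5 in 10 mM Tris-HCl, 25 mM NaCl, 1 mM EDTA, 2 mM DTT. The compound was added from DMSO at 1% v/v. The reaction was started with enzyme and stopped with 1 N NaOH after 30 min. p-Nitrophenol was read at 405 nm, and activity was taken relative to control.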

[2] = target: T2, Tyrosine-protein phosphatase non-receptor type 1 (Homo sapiens, UniProt P18031); test: Inhibition of recombinant GST-tagged PTP1B catalytic domain (1 to 321 residues) (unknown origin) expressed in Escherichia coli BL21(DE3) using pNPP as substrate after 30 mins by spectrophotometer
T2 sequence (P18031 whole entry): T1 sequence (whole entry)
Procedure, shortened: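 Assay at 37 °C, pH 7.5, in 10 mM Tris-HCl, 25 mM NaCl, 1 mM EDTA and 2 mM DTT, with 4 mM pNPP and 60 nM PTP1B. Inhibitor was added from DMSO at final 100 to 0.01 µM, and the reaction was started with enzyme. After 30 min it was stopped with 1 N NaOH and read at 405 nm. IC50 came from a sigmoidal fit of relative activity versus concentration.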

[3] = target: T3, Tyrosine-protein phosphatase non-receptor type 2 (Homo sapiens, UniProt P17706); test: Inhibition of TCPTP (unknown origin) using pNPP as substrate after 30 mins by spectrophotometer
T3 sequence (P17706 whole entry): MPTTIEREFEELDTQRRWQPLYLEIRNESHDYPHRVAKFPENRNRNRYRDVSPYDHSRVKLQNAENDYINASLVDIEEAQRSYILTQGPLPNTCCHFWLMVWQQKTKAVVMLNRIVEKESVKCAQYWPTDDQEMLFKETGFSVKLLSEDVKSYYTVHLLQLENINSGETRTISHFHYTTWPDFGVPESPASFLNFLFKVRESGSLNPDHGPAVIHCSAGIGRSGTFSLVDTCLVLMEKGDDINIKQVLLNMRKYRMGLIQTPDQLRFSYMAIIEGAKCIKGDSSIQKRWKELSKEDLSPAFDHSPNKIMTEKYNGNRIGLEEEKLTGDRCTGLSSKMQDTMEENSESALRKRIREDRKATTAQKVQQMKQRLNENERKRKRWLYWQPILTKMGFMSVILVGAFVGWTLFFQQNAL

[4] = organism: Homo sapiens; test: Selectivity ratio of IC50 for TCPTP (unknown origin) to IC50 for recombinant GST-tagged PTP1B catalytic domain (1 to 321 residues) (unknown origin)
[5] = target: T4, Tyrosine-protein phosphatase non-receptor type 1 (Mus musculus) (UniProt P35821); test: Inhibition of PTP1B in mouse C2C12 cells assessed as increase in insulin stimulated IRbeta phosphorylation at 2 uM preincubated for 1 hr followed by 100 nM insulin addition measured after 30 mins by immunoblot method; assay type: cell-based
T4 sequence (whole entry): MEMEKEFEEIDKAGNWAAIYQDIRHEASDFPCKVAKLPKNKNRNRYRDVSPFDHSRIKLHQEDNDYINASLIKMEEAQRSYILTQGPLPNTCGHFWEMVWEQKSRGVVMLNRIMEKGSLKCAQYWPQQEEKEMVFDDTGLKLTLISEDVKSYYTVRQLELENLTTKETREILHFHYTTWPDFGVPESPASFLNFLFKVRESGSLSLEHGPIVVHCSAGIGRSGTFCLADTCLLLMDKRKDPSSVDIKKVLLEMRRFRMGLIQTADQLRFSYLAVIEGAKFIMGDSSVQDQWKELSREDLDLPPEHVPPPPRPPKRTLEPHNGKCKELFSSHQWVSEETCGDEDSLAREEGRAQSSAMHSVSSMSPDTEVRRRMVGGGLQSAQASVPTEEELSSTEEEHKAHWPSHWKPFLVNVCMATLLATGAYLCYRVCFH
Procedure, shortened: (§1)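 C2C12 myoblasts were grown in DMEM with 10% fetal calf serum and differentiated to myotubes in 10% horse serum. Myotubes were serum-starved 24 h, then given inhibitor at 0.5–4 µM in serum-free DMEM and stimulated with 100 nM insulin for 30 min at 37 °C. RIPA lysates (10 µg protein) were immunoblotted for phospho-proteins, detected by ECL and quantified by densitometry.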

[6] = target: T4, Tyrosine-protein phosphatase non-receptor type 1 (Mus musculus); test: Inhibition of PTP1B in mouse C2C12 cells assessed as increase in insulin stimulated IRS-1 phosphorylation at 2 uM preincubated for 1 hr followed by 100 nM insulin addition measured after 30 mins by immunoblot method; assay type: cell-based; procedure, shortened: as §1
[7] = target: T1, Tyrosine-protein phosphatase non-receptor type 1 (Homo sapiens); test: Competitive inhibition of recombinant GST-tagged PTP1B catalytic domain (1 to 321 residues) (unknown origin) expressed in Escherichia coli BL21(DE3) at 1 to 4 uM using varying levels of pNPP as substrate after 30 mins by spectrophotometric method
Procedure, shortened: (§2)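 PTP1B-catalysed pNPP hydrolysis read by absorbance of p-nitrophenol at 405 nm, run with pNPP at 0.5, 1.0, 2.0, 4.0 and 8.0 mM, with and without inhibitor. Inhibition mode was assigned from double-reciprocal (1/v) plots.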

[8] = target: T4, Tyrosine-protein phosphatase non-receptor type 1 (Mus musculus); test: Inhibition of PTP1B in mouse C2C12 cells assessed as increase in insulin stimulated AKT phosphorylation at 2 uM preincubated for 1 hr followed by 100 nM insulin addition measured after 30 mins by immunoblot method; assay type: cell-based; procedure, shortened: as §1
[9] = target: T1, Tyrosine-protein phosphatase non-receptor type 1 (Homo sapiens); test: Competitive inhibition of recombinant GST-tagged PTP1B catalytic domain (1 to 321 residues) (unknown origin) expressed in Escherichia coli BL21(DE3) at 1 to 8 uM using varying levels of pNPP as substrate after 30 mins by spectrophotometric method; procedure, shortened: as §2

Structure (SMILES) | pIC50 [2] | also measured
O=Cc1ccc(O)c(O)c1 | – | inhibition [1]: 29%
Oc1ccc(-c2ncc(-c3ccc(Oc4ccccc4)cc3)o2)cc1O | 5.58 | –
CC(C)(C)c1ccc(Oc2ccc(OC(=O)CSc3nnc(-c4ccc(O)c(O)c4)o3)cc2)cc1 | 4.98 | –
COc1ccc(Oc2ccc(-c3cnc(-c4ccc(O)c(O)c4)o3)cc2)cc1 | 5.16 | –
Oc1ccc(-c2nnc(SCc3ccccc3)o2)cc1O | 4.50 | –
O=C(CSc1nnc(-c2ccc(O)c(O)c2)o1)c1ccccc1 | 4.81 | –
CC(C)c1ccc(Oc2ccc(OC(=O)CSc3nnc(-c4ccc(O)c(O)c4)o3)cc2)cc1 | 4.96 | –
COC(=O)CSc1nnc(-c2ccc(O)c(O)c2)o1 | 4.45 | –
Cc1ccc(Oc2ccc(C(=O)CSc3nnc(-c4ccc(O)c(O)c4)o3)cc2)cc1 | 5.41 | pIC50 [3]: 5.06; Ratio IC50 [4]: 2.24
O=C(CSc1nnc(-c2ccc(O)c(O)c2)o1)Oc1ccc(Oc2ccc(OCc3ccccc3)cc2)cc1 | 4.67 | –
O=C(CSc1nnc(-c2ccc(O)c(O)c2)o1)Oc1ccc(Br)cc1 | 3.94 | –
COCCc1ccc(Oc2ccc(-c3cnc(-c4ccc(O)c(O)c4)o3)cc2)cc1 | 4.72 | –
CCOc1ccc(Oc2ccc(OC(=O)CSc3nnc(-c4ccc(O)c(O)c4)o3)cc2)cc1 | 4.77 | –
COc1ccc(OC(=O)CSc2nnc(-c3ccc(O)c(O)c3)o2)cc1 | 5.22 | pIC50 [3]: < 4.00; Ratio IC50 [4]: > 16.6
O=C(CSc1nnc(-c2ccc(O)c(O)c2)o1)Oc1ccc(OCc2ccccc2)cc1 | 5.11 | –
Cc1ccc(OC(=O)CSc2nnc(-c3ccc(O)c(O)c3)o2)cc1 | 5.32 | –
Oc1ccc(-c2ncc(-c3ccc(Oc4ccc(-c5ccccc5)cc4)cc3)o2)cc1O | 5.20 | pIC50 [3]: 5.30; Ratio IC50 [4]: 0.8
O=C(CSc1nnc(-c2ccc(O)c(O)c2)o1)Oc1ccc(C(F)(F)F)cc1 | 4.67 | –
O=C(CSc1nnc(-c2ccc(O)c(O)c2)o1)Oc1ccccc1 | 5.09 | –
CC(C)(C)c1ccc(Oc2ccc(-c3cnc(-c4ccc(O)c(O)c4)o3)cc2)cc1 | 6.31 | pIC50 [3]: 4.88; inhibition [5]: Active; inhibition [6]: Active; inhibition [7]: Active; Ratio IC50 [4]: 27.3; inhibition [8]: Active
CCOc1ccc(Oc2ccc(-c3cnc(-c4ccc(O)c(O)c4)o3)cc2)cc1 | 4.68 | –
CCOc1ccc(OC(=O)CSc2nnc(-c3ccc(O)c(O)c3)o2)cc1 | 5.10 | –
O=C(CSc1nnc(-c2ccc(O)c(O)c2)o1)Oc1ccc(Oc2ccccc2)cc1 | 5.03 | –
CCC(C)(C)c1ccc(Oc2ccc(-c3cnc(-c4ccc(O)c(O)c4)o3)cc2)cc1 | 5.44 | –
Cc1ccc(Oc2ccc(-c3cnc(-c4ccc(O)c(O)c4)o3)cc2)cc1 | 6.09 | inhibition [9]: Active
COCCc1ccc(Oc2ccc(OC(=O)CSc3nnc(-c4ccc(O)c(O)c4)o3)cc2)cc1 | 4.64 | –
CC(C)c1ccc(Oc2ccc(-c3cnc(-c4ccc(O)c(O)c4)o3)cc2)cc1 | 5.13 | –
